Assay results from ChEMBL document CHEMBL2169822, “Discovery and optimization of 1,3,4-trisubstituted-pyrazolone derivatives as novel, potent, and nonsteroidal farnesoid X receptor (FXR) selective antagonists” (J Med Chem, 2012).
Calls of active or inactive are those of the source. No cut-off for these calls is given here.

What was measured:
[1] = target: T1, Peroxisome proliferator-activated receptor gamma (Homo sapiens) (UniProt P37231); assay: Agonist activity at recombinant PPARgamma LBD expressed in HEK293T cells co-expressing GAL4 DBD at 20 uM by transactivation assay; assay type: functional, cell-based; details: HEK-293T
T1 sequence (whole entry): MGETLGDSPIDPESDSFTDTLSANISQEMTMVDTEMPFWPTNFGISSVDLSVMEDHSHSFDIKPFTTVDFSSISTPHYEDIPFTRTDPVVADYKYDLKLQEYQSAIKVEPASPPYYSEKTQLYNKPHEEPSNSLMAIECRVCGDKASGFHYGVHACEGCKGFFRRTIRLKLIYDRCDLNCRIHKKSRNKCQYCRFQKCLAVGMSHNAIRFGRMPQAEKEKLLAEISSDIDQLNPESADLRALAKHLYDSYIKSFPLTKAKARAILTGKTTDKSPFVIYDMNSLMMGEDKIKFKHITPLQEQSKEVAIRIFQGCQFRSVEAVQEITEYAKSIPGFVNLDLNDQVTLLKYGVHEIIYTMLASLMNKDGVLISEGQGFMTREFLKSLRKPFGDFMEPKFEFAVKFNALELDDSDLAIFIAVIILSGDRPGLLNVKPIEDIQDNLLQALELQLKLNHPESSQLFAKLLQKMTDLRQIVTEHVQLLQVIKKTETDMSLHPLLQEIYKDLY
Summary of the method: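 One-hybrid assay in HEK293T cells cotransfected with a Gal4 DBD–NR-LBD fusion (RXRα, LXRα, GR, PR, PPARδ or PPARγ) plus UAS-TK-Luc reporter. Compound was 20 μM, given alone or with agonist: 9cRA 0.1 μM (RXRα), TO901317 0.5 μM (LXRα), dexamethasone 50 nM (GR), progesterone 100 nM (PR), GW1516 10 μM (PPARδ), rosiglitazone 10 μM (PPARγ). Luciferase read-out; three independent experiments.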

HEK-293T = assay: Antagonist activity at FXRalpha/RXRalpha expressed in HEK293T cells co-expressing GAL4 DBD assessed as inhibition of CDCA-induced transactivation at 40 uM after 18 hrs by luciferase reporter gene assay; assay type: functional, cell-based; details: Homo sapiens
Summary of the method: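 FXR transactivation in HEK293T cells transiently transfected with pcDNA3.1-FXRα, pcDNA3.1-RXRα, pGL3-FXRE-Luc and pRL-SV40 Renilla vector. Medium was replaced 6 h after transfection with medium holding compound at varied concentrations, with or without 20 μM CDCA, for 18 h. Read-out was dual-luciferase. Three independent experiments.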

[2] = (§1) Antagonist activity at GST-tagged human recombinant FXRalphaLBD expressed in Escherichia coli BL21 cells assessed as inhibition of CDCA-induced SRC-1 co-activator association by HTRF assay; assay type: functional
Summary of the method: (§2)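 HTRF coactivator recruitment: 10 nM GST-human FXRαLBD (residues 238–473, E. coli BL21(DE3)), 0.83 nM anti-GST-Eu cryptate, 100 nM biotin-SRC1 peptide, 41.75 nM SA/XL665. Buffer was 50 mM Hepes pH 7.0, 125 mM KF, 0.125% CHAPS, 0.05% dry milk. Compound alone or with CDCA, 30 min at room temperature. Signal was 1000×(668/620 nm). Primary screen at 40 μM; IC50 as mean ± SE, three experiments.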

BL21 = assay: as §1; assay type: functional; summary of the method: as §2
[3] = Agonist activity at GST tagged human recombinant FXRalphaLBD expressed in Escherichia coli BL21 cells assessed as SRC-1 co-activator association at 40 uM after 30 mins by HTRF assay; assay type: functional; summary of the method: as §2
[4] = target: T2, Bile acid receptor (Homo sapiens) (UniProt Q96RI1); assay: Antagonist activity at human FXR in human HepG2 cells assessed as inhibition of CDCA induced decrease of Cyp7A1 gene expression at 5 to 40 uM after 24 hrs by RT-PCR analysis; assay type: functional, cell-based
T2 sequence (whole entry): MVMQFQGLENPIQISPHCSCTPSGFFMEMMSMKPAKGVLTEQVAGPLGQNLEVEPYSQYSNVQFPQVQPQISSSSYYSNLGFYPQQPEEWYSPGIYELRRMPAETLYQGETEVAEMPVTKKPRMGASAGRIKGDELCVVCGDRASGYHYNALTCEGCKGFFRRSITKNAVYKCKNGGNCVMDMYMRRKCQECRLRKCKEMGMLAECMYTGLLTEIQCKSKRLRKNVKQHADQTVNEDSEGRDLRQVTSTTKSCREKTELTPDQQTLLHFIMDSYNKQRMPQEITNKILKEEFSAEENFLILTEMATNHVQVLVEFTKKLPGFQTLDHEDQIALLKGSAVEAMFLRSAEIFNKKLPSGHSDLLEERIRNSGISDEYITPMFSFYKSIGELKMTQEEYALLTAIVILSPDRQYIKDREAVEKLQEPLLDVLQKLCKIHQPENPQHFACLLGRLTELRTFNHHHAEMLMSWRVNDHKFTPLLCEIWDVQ
Summary of the method: (§3)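 HepG2 cells in 6-well plates were treated with varied concentrations of compound, with or without 100 μM CDCA, for 24 h. Total RNA was taken with TRIzol and cDNA made by reverse transcription. Cyp7A1, SHP, BSEP and SREBP1c mRNA were measured by quantitative RT-PCR and normalized to β-actin. Three independent experiments.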

Homo sapiens = species on record: Homo sapiens; assay: Ratio of Z-guggulsterone IC50 to compound IC50 for GST-tagged human recombinant FXRalphaLBD
Mus musculus [5] = assay: Reduction of total serum cholesterol level in cholesterol-fed C57BL/6 mouse at 50 to 100 mg/kg, po after 10 days; assay type: functional; design: scale not given: the % may be the effect or the level left; details: dose mg/kg 50-100
Summary of the method: (§4)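 Male C57BL/6 mice, 8–12 weeks old, were randomized into five groups of nine. Control mice had ground chow; the other groups had chow with 2% cholesterol. Compound (50 or 100 mg/kg) or reference (100 mg/kg) was suspended in 0.5% CMC-Na and given by oral gavage; control and vehicle mice got 0.5% CMC-Na. Serum and hepatic triglyceride and total cholesterol were measured.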

Mus musculus [6] = assay: Reduction of serum triglyceride level in cholesterol-fed C57BL/6 mouse administered orally after 10 days; assay type: functional, organism-based; summary of the method: as §4
Mus musculus [7] = assay: Reduction of serum triglyceride level in cholesterol-fed C57BL/6 mouse at 50 mg/kg, po after 10 days; assay type: functional; design: scale not given: the % may be the effect or the level left; summary of the method: as §4
[8] = target: T2, Bile acid receptor (Homo sapiens); assay: Antagonist activity at human FXR in human HepG2 cells assessed as inhibition of CDCA induced SHP gene expression at 5 to 40 uM after 24 hrs by RT-PCR analysis; assay type: functional, cell-based; summary of the method: as §3

COc1cc(/C=C2\C(=O)N(c3cccc([N+](=O)[O-])c3)N=C2c2ccccc2)ccc1O
Activity [1]: < 15.2%
inhibition (HEK-293T): Active
IC50 [2]: 8.96 µM
inhibition (BL21): Dose-dependent effect
Activity [3]: <5%
inhibition [4]: Active
Ratio IC50 (Homo sapiens): 10
Activity (Mus musculus [5]): 17.2%
Activity (Mus musculus [6]): Dose-dependent effect
Activity (Mus musculus [7]): 48.4%
inhibition [8]: Active
